For series [1], the target named is T1, Bifunctional epoxide hydrolase 2 (Homo sapiens, UniProt P34913).
T1 sequence (P34913 whole entry): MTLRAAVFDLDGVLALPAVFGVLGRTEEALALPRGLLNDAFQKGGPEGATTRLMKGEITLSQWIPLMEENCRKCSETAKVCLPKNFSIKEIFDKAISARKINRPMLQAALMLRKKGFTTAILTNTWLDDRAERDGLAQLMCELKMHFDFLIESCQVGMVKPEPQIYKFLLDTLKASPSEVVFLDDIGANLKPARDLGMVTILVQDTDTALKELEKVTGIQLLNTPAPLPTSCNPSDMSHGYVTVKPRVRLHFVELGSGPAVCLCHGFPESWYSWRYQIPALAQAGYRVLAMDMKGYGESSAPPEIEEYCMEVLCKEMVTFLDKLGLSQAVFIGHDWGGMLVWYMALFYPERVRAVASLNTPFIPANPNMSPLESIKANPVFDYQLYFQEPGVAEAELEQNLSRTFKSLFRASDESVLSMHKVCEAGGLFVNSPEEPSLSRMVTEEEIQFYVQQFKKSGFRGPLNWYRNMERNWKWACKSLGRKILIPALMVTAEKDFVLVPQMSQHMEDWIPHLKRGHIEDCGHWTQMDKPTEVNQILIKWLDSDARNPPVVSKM
As to the kind of experiment: Inhibition of recombinant human soluble epoxide hydrolase using CMNPC as substrate preincubated for 5 mins followed by substrate addition and measured at 30 secs interval for 10 mins by fluorescence assay.

Series [2] has as its target T2, Bifunctional epoxide hydrolase 2 (Mus musculus, UniProt P34914).
T2 sequence (P34914 whole entry): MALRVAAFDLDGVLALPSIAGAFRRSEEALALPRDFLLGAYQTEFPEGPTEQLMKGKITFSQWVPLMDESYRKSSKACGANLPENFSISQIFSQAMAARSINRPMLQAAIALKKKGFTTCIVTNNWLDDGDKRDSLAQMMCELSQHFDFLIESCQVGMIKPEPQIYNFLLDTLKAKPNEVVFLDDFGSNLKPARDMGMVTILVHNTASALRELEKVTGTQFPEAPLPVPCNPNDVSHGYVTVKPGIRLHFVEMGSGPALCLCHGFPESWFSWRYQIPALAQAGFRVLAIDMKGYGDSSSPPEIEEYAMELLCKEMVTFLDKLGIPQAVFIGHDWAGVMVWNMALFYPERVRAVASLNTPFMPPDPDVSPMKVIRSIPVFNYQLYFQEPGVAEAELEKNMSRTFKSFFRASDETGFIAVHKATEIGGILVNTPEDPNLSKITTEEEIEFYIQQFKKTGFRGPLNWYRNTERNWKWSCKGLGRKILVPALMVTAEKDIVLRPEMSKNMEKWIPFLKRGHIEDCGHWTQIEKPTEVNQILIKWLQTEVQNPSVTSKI
As to the kind of experiment: Inhibition of recombinant mouse soluble epoxide hydrolase using CMNPC as substrate preincubated for 5 mins followed by substrate addition and measured at 30 secs interval for 10 mins by fluorescence assay. In short, it runs like this: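 Purified recombinant enzyme was preincubated with inhibitor (0.4–100,000 nM final) for 5 min at 30 °C in 100 mM sodium phosphate, pH 7.4, with 0.1 mg/mL BSA and 1% DMSO. CMNPC was added at 5 μM final. 6-Methoxynaphthaldehyde fluorescence (ex 330/em 465 nm) was read every 30 s for 10 min. IC50 values are averages of three replicates.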

Series [3] is described as follows: Apparent permeability across apical to basolateral side in human Caco-2 cells at 10 uM measured after 2 hrs by LC-MS/MS analysis. Particulars: caco-2, 2 h. A general note: Caco-2 monolayers are a common model of the intestinal barrier.
A short description of the next series: physchem. Particulars: 1% DMSO/99% PBS buffer solution.
The nature of series [4]: Apparent permeability across basolateral to apical side in human Caco-2 cells at 10 uM measured after 2 hrs by LC-MS/MS analysis. Particulars: caco-2, 2 h.
For another series, the system named is THLE-2. As to the kind of experiment: Cytotoxicity against human THLE-2 cells assessed as reduction in cell viability measured after 72 hrs by ATPlite assay. Format: cell-based. Particulars: thle-2, 72 h, read-out: LC50 (the source's name). In short, it runs like this:
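THLE-2 cells were grown in BEGM with 0.7 μg/mL phosphoethanolamine, 0.5 ng/mL EGF and 10% FBS, plated at 10,000 cells/well and left to adhere for 24 h. Cells were exposed to 0–100 μM final (1% DMSO) for 72 h at 37 °C, 5% CO2.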

Series [5] is described as follows: Stability in rat liver microsomes assessed as parent compound remaining measured after 60 mins in presence of NADPH by LC-MS/MS analysis. Format: ADME, Microsome. Particulars: read-out: Stabilty. A digest of the protocol:
(§1)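 Compound is incubated at 37 °C with human, mouse or rat liver microsomes in 50 mM phosphate buffer pH 7.4. […] Samples at 0–60 min are quenched into acetonitrile; percent parent remaining at 60 min is reported. Testosterone is the positive control.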
(In general: Liver microsomes are vesicles of endoplasmic reticulum, rich in cytochrome P450 enzymes.)

The nature of series [6]: Stability in human liver microsomes assessed as parent compound remaining measured after 60 mins in presence of NADPH by LC-MS/MS analysis. It counts as ADME, Microsome. Particulars: read-out: Stabilty. A digest of the protocol: as §1
Series [7] in a line: Stability in mouse liver microsomes assessed as parent compound remaining measured after 60 mins in presence of NADPH by LC-MS/MS analysis. Format: ADME, Microsome. Particulars: read-out: Stabilty. In short, it runs like this: as §1
Series [8] in a line: Cytotoxicity against human PBMC assessed as reduction in cell viability measured after 72 hrs by ATPlite assay. Particulars: read-out: LC50 (the source's name). On the technique in general: ATP-based viability assays read luminescence as a measure of living cells.
Series [9] concerns the target T3, Prostaglandin G/H synthase 2 (Homo sapiens) (UniProt P35354).
T3 sequence (whole entry): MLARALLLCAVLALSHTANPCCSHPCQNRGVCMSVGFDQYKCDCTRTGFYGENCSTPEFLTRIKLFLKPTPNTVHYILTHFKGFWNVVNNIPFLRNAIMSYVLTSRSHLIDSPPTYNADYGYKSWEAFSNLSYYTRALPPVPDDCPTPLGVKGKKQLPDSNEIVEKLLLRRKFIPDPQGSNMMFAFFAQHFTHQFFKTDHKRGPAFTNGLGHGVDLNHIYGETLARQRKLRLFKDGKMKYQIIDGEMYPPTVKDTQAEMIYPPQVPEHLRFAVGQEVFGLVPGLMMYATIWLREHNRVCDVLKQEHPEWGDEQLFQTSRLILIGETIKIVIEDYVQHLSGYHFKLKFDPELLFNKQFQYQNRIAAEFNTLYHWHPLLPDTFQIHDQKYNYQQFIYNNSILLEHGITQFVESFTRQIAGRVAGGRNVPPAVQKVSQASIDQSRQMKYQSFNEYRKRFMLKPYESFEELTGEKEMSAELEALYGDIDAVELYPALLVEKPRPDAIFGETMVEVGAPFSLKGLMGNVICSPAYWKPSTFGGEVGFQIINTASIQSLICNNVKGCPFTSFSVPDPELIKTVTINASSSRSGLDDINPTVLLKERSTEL
As to the kind of experiment: Inhibition of recombinant human COX2 using arachidonic acid as substrate measured after 5 mins by fluorescence assay.

In series [10] the target is T4, Polyunsaturated fatty acid 5-lipoxygenase (Homo sapiens) (UniProt P09917).
T4 sequence (whole entry): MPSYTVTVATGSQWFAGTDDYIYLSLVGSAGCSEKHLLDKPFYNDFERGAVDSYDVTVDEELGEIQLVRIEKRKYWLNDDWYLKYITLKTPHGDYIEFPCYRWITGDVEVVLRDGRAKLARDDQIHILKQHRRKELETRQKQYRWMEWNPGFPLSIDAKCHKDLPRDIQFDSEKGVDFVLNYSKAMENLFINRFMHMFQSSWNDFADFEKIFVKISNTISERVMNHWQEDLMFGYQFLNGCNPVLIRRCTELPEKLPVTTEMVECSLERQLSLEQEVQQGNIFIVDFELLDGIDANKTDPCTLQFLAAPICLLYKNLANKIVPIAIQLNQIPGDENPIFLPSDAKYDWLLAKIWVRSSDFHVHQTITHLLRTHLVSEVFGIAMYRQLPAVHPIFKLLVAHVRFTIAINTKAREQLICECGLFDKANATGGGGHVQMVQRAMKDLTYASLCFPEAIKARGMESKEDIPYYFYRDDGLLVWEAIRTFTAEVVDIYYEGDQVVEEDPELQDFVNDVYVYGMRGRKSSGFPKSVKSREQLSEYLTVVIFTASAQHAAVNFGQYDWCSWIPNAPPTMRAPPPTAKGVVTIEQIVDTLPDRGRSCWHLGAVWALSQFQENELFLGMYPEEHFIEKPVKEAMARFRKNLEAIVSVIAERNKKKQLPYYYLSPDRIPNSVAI
As to the kind of experiment: Inhibition of recombinant human full-length LOX5 (1 to 674 residues) expressed in insect cells using arachidonic acid as substrate preincubated for 10 mins followed by substrate addition measured after 20 mins by H2DCFDA probe based fluorescence assay. Particulars: time 30.0 min.

Series [11] can be described thus: Efflux ratio of apparent permeability across basolateral to apical side over apical to basolateral side in human Caco-2 cells at 10 uM measured after 2 hrs by LC-MS/MS analysis.

These results are taken from ChEMBL document CHEMBL4725350, “2-Oxaadamant-1-yl Ureas as Soluble Epoxide Hydrolase Inhibitors: In Vivo Evaluation in a Murine Model of Acute Pancreatitis” (J Med Chem, 2020).

The structures appear in SMILES notation. In brackets after ≈: the same amount, converted by molar mass. Activity calls are given as the source filed them. The rule behind the calls is not given here.

As a reminder, the IC50 is the midpoint of a concentration-inhibition curve. What is called Papp is a coefficient for how fast a substance crosses the barrier. A word on the solubility (kinetic): it is the concentration staying in solution when a stock, usually in DMSO, is diluted into the medium. The term efflux ratio denotes a quotient of directional permeabilities that is used to spot active efflux.

For the compound `O=C(NC1CCN(C(=O)C2CC2)CC1)NC12CC3CC(CC(C3)O1)C2`, the results for the IC50 in [1] and in [2] were 0.213 µM and 0.13 µM, respectively.
On the same counts, the results for `O=C(NC1CCN(C(=O)c2cccnc2)CC1)NC12CC3CC(CC(C3)O1)C2` are 0.159 µM and 0.291 µM.
Turning to `CS(=O)(=O)N1CCC(NC(=O)NC23CC4CC(CC(C4)O2)C3)CC1`, the IC50 in series [1] came out at 0.247 µM; in series [2], 0.174 µM.
In the case of `CNc1nc(C)nc(N2CCC(NC(=O)NC34CC5CC(CC(C5)O3)C4)CC2)n1`, the IC50 was 0.496 µM in [1] and 0.365 µM in series [2].
On the same counts, the results for `O=C(Nc1ccc(Cl)c(C(F)(F)F)c1)NC12CC3CC(CC(C3)O1)C2` are 0.0197 µM and 0.344 µM.
Take `O=C(Nc1ccc(F)c(F)c1F)NC12CC3CC(CC(C3)C1)C2`: the Papp is given as 6.7 nm/s in [3] and 4.6 nm/s in [4]. Also, the solubility (kinetic) at 2 h in “physchem” was 16 µM (≈ 5.19 µg/mL).
For the compound `CC(=O)c1ccc(N2CCC(NC(=O)NC34CC5CC(CC(C5)O3)C4)CC2)cc1`, the CC50 in the series on THLE-2 was more than 100 µM. For the same compound, the IC50 in series [2] was 0.107 µM. Also, the values for the remaining at 1 h in [5], in series [6] and in series [7] were 84%, 40% and 73%, respectively. In addition, in the series “physchem”, the solubility (kinetic) at 2 h came to 81.5 µM (≈ 32.4 µg/mL).
`O=C(Nc1ccc(F)c(F)c1F)NC12CC3CC(CC(C3)O1)C2`: the values for the Papp in series [3] and in series [4] were 168 nm/s and 151 nm/s, respectively. In [2], the IC50 was found to be 0.553 µM. The compound also registered a solubility (kinetic) at 2 h in “physchem” of 27 µM (≈ 8.81 µg/mL).
Consider `O=C(Nc1cccc(S(F)(F)(F)(F)F)c1)NC12CC3CC(CC(C3)O1)C2`, for which the IC50 in [1] turned out to be 0.0359 µM; in series [2], 0.723 µM.
On the same counts, the results for `O=C(Nc1cc(Cl)cc(OC(F)(F)F)c1)NC12CC3CC(CC(C3)O1)C2` are 0.0526 µM and 1.86 µM.
Turning to `O=C(NC1CCN(C(=O)c2ccccc2F)CC1)NC12CC3CC(CC(C3)O1)C2`, the CC50 with THLE-2 was more than 100 µM; in series [8], more than 20 µM. Also, the inhibition entry in series [9] and in series [10] was “inactive” throughout. Further, in series [2], the IC50 turned out to be 0.0759 µM. In addition, the remaining at 1 h in series [5] was found to be 19.3%; in series [6] it was 30.2%; in series [7] it was 39.5%. The kinetic solubility at 2 h in “physchem” is more than 100 µM.
In the case of `O=C(NC1CCN(Cc2ccccc2)CC1)NC12CC3CC(CC(C3)O1)C2`, the IC50 in series [1] worked out at 1.09 µM.
In the case of `O=C(Nc1nc2ccccc2s1)NC12CC3CC(CC(C3)O1)C2`, the IC50 in series [1] stood at 0.782 µM; in series [2] it was 14.7 µM.
`O=C(NC12CC3CC(CC(C3)O1)C2)N[C@H]1CC[C@H](Oc2ccc(C(=O)O)cc2)CC1`: the Papp in series [3] was 1.4 nm/s; in series [4] it was 75.5 nm/s. The efflux ratio at 2 h, 10 µM in series [11] came to 55.4. The IC50 in series [1] came out at 0.009 µM. Further, the solubility (kinetic) at 2 h in “physchem” is more than 100 µM.
As to `CCC(=O)N1CCC(NC(=O)NC23CC4CC(CC(C4)O2)C3)CC1`, the inhibition entry in series [9] and in [10] was “inactive” in each case. Besides, the IC50 came out at 0.356 µM in [1] and 0.234 µM in [2].
As for `O=C(Nc1ccon1)NC12CC3CC(CC(C3)O1)C2`, the IC50 in [1] was 0.911 µM; in series [2] it was 3.85 µM.
For `O=C(NC1CCN(C(=O)C2CCOCC2)CC1)NC12CC3CC(CC(C3)O1)C2`, in that order: 0.491 µM and 0.512 µM.
For `O=C(Nc1ncncn1)NC12CC3CC(CC(C3)O1)C2`, the IC50 in series [1] worked out at 1.45 µM.
